# Assay results published in ChEMBL document CHEMBL1759915, “Synthesis and anticancer effects of some novel pyrazolo[3,4-d]pyrimidine derivatives by generating reactive oxygen species in human breast adenocarcinoma cells” (Eur J Med Chem, 2011).
# Tests used:
# MCF7 [1] = experiment: Effect on hydrogen peroxide level in human MCF7 cells assessed per mg protein at 2 ug/ml by Wolf's method after 24 hrs (reference value: 12.50 +/- 1.54 nmol/mg of protein); format: functional
# MCF7 [2] = experiment: Effect on hydrogen peroxide level in human MCF7 cells assessed per mg protein at 5 ug/ml by Wolf's method after 24 hrs (reference value: 12.50 +/- 1.54 nmol/mg of protein); format: functional
# MCF7 [3] = experiment: Effect on hydrogen peroxide level in human MCF7 cells assessed per mg protein at 10 ug/ml by Wolf's method after 24 hrs (reference value: 12.50 +/- 1.54 nmol/mg of protein); format: functional
# MCF7 [4] = experiment: Effect on hydrogen peroxide level in human MCF7 cells assessed per mg protein at 20 ug/ml by Wolf's method after 24 hrs (reference value: 12.50 +/- 1.54 nmol/mg of protein); format: functional
# MCF7 [5] = experiment: Decrease in CAT level in human MCF7 cells; format: functional, cell-based
# MCF7 [6] = experiment: Decrease in glutathione peroxidase level in human MCF7 cells; format: functional, cell-based
# MCF7 [7] = experiment: Decrease in glutathione level in human MCF7 cells; format: functional, cell-based
# MCF7 [8] = experiment: Increase in hydrogen peroxide level in human MCF7 cells; format: functional, cell-based
# MCF7 [9] = experiment: Increase in SOD level in human MCF7 cells; format: functional, cell-based
# MCF7 [10] = experiment: Effect on DNA level in human MCF7 cells assessed per 10 '6 cells at 2 ug/ml after 24 hrs (reference value: 6.80 +/- 0.70 ug/10^6 cells); format: functional
# Procedure, shortened: (§1)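 After 24 h exposure of MCF-7 cells to compound at 2, 5, 10 or 20 µg/ml at 37 °C, nucleic acids were precipitated from cell homogenates. DNA was extracted and assayed by the Zhou et al. method, and RNA by a kit-derived procedure. Results given per 10⁶ cells as means ± S.E. of four experiments versus untreated control.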
# MCF7 [11] = experiment: Effect on DNA level in human MCF7 cells assessed per 10 '6 cells at 5 ug/ml after 24 hrs (reference value: 6.80 +/- 0.70 ug/10^6 cells); format: functional; procedure, shortened: as §1
# MCF7 [12] = experiment: Effect on DNA level in human MCF7 cells assessed per 10 '6 cells at 10 ug/ml after 24 hrs (reference value: 6.80 +/- 0.70 ug/10^6 cells); format: functional; procedure, shortened: as §1
# MCF7 [13] = experiment: Effect on DNA level in human MCF7 cells assessed per 10 '6 cells at 20 ug/ml after 24 hrs (reference value: 6.80 +/- 0.70 ug/10^6 cells); format: functional; procedure, shortened: as §1
# MCF7 [14] = experiment: Effect on RNA level in human MCF7 cells assessed per 10 '6 cells at 2 ug/ml after 24 hrs (reference value: 11.50 +/- 0.70 ug/10^6 cells); format: functional; procedure, shortened: as §1
# MCF7 [15] = experiment: Effect on RNA level in human MCF7 cells assessed per 10 '6 cells at 5 ug/ml after 24 hrs (reference value: 11.50 +/- 0.70 ug/10^6 cells); format: functional; procedure, shortened: as §1
# MCF7 [16] = experiment: Effect on RNA level in human MCF7 cells assessed per 10 '6 cells at 10 ug/ml after 24 hrs (reference value: 11.50 +/- 0.70 ug/10^6 cells); format: functional; procedure, shortened: as §1
# MCF7 [17] = experiment: Effect on RNA level in human MCF7 cells assessed per 10 '6 cells at 20 ug/ml after 24 hrs (reference value: 11.50 +/- 0.70 ug/10^6 cells); format: functional; procedure, shortened: as §1
# MCF7 [18] = experiment: Decrease in DNA level in human MCF7 cells assessed per 10 '6 cells after 24 hrs relative to control; format: functional, cell-based; procedure, shortened: as §1
# MCF7 [19] = experiment: Decrease in RNA level in human MCF7 cells assessed per 10 '6 cells after 24 hrs relative to control; format: functional, cell-based; procedure, shortened: as §1
# MCF7 [20] = experiment: Antiproliferative activity against human MCF7 cells after 24 hrs by MTT assay; format: functional, cell-based; details: for IC50: MCF7, 24 h
# Procedure, shortened: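 MCF-7 cells (DMEM, 10% heat-inactivated FCS, penicillin/streptomycin, 37 °C, 5% CO2) plated at 0.65 × 10⁵ cells/well and given 24 h to attach. Exposed to compound or cisplatin at 2, 5, 10 or 20 µg/ml for 24 h at 37 °C. MTT added for 4 h, formazan dissolved in DMSO, absorbance read at 570 nm. Viability taken relative to untreated cells and IC50 derived.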
# MCF7 [21] = experiment: Effect on SOD level in human MCF7 cells assessed per mg protein at 2 ug/ml after 24 hrs (reference value: 27.61+/- 3.72 U/mg of protein); format: functional
# MCF7 [22] = experiment: Effect on SOD level in human MCF7 cells assessed per mg protein at 5 ug/ml after 24 hrs (reference value: 27.61+/- 3.72 U/mg of protein); format: functional
# MCF7 [23] = experiment: Effect on SOD level in human MCF7 cells assessed per mg protein at 10 ug/ml after 24 hrs (reference value: 27.61+/- 3.72 U/mg of protein); format: functional
# MCF7 [24] = experiment: Effect on SOD level in human MCF7 cells assessed per mg protein at 20 ug/ml after 24 hrs (reference value: 27.61+/- 3.72 U/mg of protein); format: functional
# MCF7 [25] = experiment: Effect on CAT level in human MCF7 cells assessed per mg protein at 2 ug/ml after 24 hrs (reference value: 7.90+/- 0.67 U/mg of protein); format: functional
# MCF7 [26] = experiment: Effect on CAT level in human MCF7 cells assessed per mg protein at 5 ug/ml after 24 hrs (reference value: 7.90+/- 0.67 U/mg of protein); format: functional
# MCF7 [27] = experiment: Effect on CAT level in human MCF7 cells assessed per mg protein at 10 ug/ml after 24 hrs (reference value: 7.90+/- 0.67 U/mg of protein); format: functional
# MCF7 [28] = experiment: Effect on CAT level in human MCF7 cells assessed per mg protein at 20 ug/ml after 24 hrs (reference value: 7.90+/- 0.67 U/mg of protein); format: functional
# MCF7 [29] = experiment: Effect on glutathione peroxidase level in human MCF7 cells assessed per mg protein at 2 ug/ml after 24 hrs (reference value: 11.20 +/- 1.36 U/mg of protein); format: functional
# MCF7 [30] = experiment: Effect on glutathione peroxidase level in human MCF7 cells assessed per mg protein at 5 ug/ml after 24 hrs (reference value: 11.20 +/- 1.36 U/mg of protein); format: functional
# MCF7 [31] = experiment: Effect on glutathione peroxidase level in human MCF7 cells assessed per mg protein at 10 ug/ml after 24 hrs (reference value: 11.20 +/- 1.36 U/mg of protein); format: functional
# MCF7 [32] = experiment: Effect on glutathione peroxidase level in human MCF7 cells assessed per mg protein at 20 ug/ml after 24 hrs (reference value: 11.20 +/- 1.36 U/mg of protein); format: functional
# MCF7 [33] = experiment: Effect on glutathione level in human MCF7 cells assessed per mg protein at 2 ug/ml by Ellman method after 24 hrs (reference value: 39.82 +/- 4.20 nmol/mg of protein); format: functional
# MCF7 [34] = experiment: Effect on glutathione level in human MCF7 cells assessed per mg protein at 5 ug/ml by Ellman method after 24 hrs (reference value: 39.82 +/- 4.20 nmol/mg of protein); format: functional
# MCF7 [35] = experiment: Effect on glutathione level in human MCF7 cells assessed per mg protein at 10 ug/ml by Ellman method after 24 hrs (reference value: 39.82 +/- 4.20 nmol/mg of protein); format: functional
# MCF7 [36] = experiment: Effect on glutathione level in human MCF7 cells assessed per mg protein at 20 ug/ml by Ellman method after 24 hrs (reference value: 39.82 +/- 4.20 nmol/mg of protein); format: functional
Compound,Activity (MCF7 [1]),Activity (MCF7 [2]),Activity (MCF7 [3]),Activity (MCF7 [4]),Activity (MCF7 [5]),Activity (MCF7 [6]),Activity (MCF7 [7]),Activity (MCF7 [8]),Activity (MCF7 [9]),Activity (MCF7 [10]),Activity (MCF7 [11]),Activity (MCF7 [12]),Activity (MCF7 [13]),Activity (MCF7 [14]),Activity (MCF7 [15]),Activity (MCF7 [16]),Activity (MCF7 [17]),Activity (MCF7 [18]),Activity (MCF7 [19]),Activity (MCF7 [20]),also measured
CCOCCSc1ncnc2c1cnn2-c1nc(C)nc2sc3c(c12)-c1ccccc1CC3,30.3 nmol,30.5 nmol,40 nmol,55 nmol,Dose-dependent effect,Dose-dependent effect,Dose-dependent effect,Dose-dependent effect,Dose-dependent effect,4.6 µg/10^6 cells,4.2 µg/10^6 cells,3.75 µg/10^6 cells,3 µg/10^6 cells,7.9 µg/10^6 cells,7 µg/10^6 cells,6.5 µg/10^6 cells,6.2 µg/10^6 cells,Dose-dependent effect,Dose-dependent effect,Dose-dependent effect,IC50 (MCF7 [20]): 6.4 µg/mL; Activity (MCF7 [21]): 85.7 U/mg protein; Activity (MCF7 [22]): 115 U/mg protein; Activity (MCF7 [23]): 190 U/mg protein; Activity (MCF7 [24]): 251 U/mg protein; Activity (MCF7 [25]): 5.2 U/mg protein; Activity (MCF7 [26]): 4.5 U/mg protein; Activity (MCF7 [27]): 4 U/mg protein; Activity (MCF7 [28]): 3.2 U/mg protein; Activity (MCF7 [29]): 7.35 U/mg protein; Activity (MCF7 [30]): 7 U/mg protein; Activity (MCF7 [31]): 6 U/mg protein; Activity (MCF7 [32]): 5.25 U/mg protein; Activity (MCF7 [33]): 30 nmol; Activity (MCF7 [34]): 25 nmol; Activity (MCF7 [35]): 20.25 nmol; Activity (MCF7 [36]): 18.6 nmol
Cc1nc(-n2ncc3c(=O)[nH]cnc32)c2c3c(sc2n1)CCc1ccccc1-3,32 nmol,40.6 nmol,52 nmol,60.3 nmol,Dose-dependent effect,Dose-dependent effect,Dose-dependent effect,Dose-dependent effect,Dose-dependent effect,4.2 µg/10^6 cells,3.8 µg/10^6 cells,3 µg/10^6 cells,2.7 µg/10^6 cells,7.6 µg/10^6 cells,6.4 µg/10^6 cells,5.81 µg/10^6 cells,5.25 µg/10^6 cells,Dose-dependent effect,Dose-dependent effect,Dose-dependent effect,IC50 (MCF7 [20]): 4.4 µg/mL; Activity (MCF7 [21]): 95.6 U/mg protein; Activity (MCF7 [22]): 126 U/mg protein; Activity (MCF7 [23]): 240 U/mg protein; Activity (MCF7 [24]): 290 U/mg protein; Activity (MCF7 [25]): 4 U/mg protein; Activity (MCF7 [26]): 3.6 U/mg protein; Activity (MCF7 [27]): 2.8 U/mg protein; Activity (MCF7 [28]): 2.3 U/mg protein; Activity (MCF7 [29]): 6.9 U/mg protein; Activity (MCF7 [30]): 5.5 U/mg protein; Activity (MCF7 [31]): 3.11 U/mg protein; Activity (MCF7 [32]): 2.65 U/mg protein; Activity (MCF7 [33]): 27.9 nmol; Activity (MCF7 [34]): 18.66 nmol; Activity (MCF7 [35]): 17.7 nmol; Activity (MCF7 [36]): 16 nmol
